The text below walks through data of ChEMBL document CHEMBL1145571, “Carboxylic acid isosteres improve the activity of ring-fused 2-pyridones that inhibit pilus biogenesis in E. coli” (Bioorg Med Chem Lett, 2008).

The test system of one assay is Escherichia coli. The assay can be described thus: Inhibition of P pilus biogenesis in Escherichia coli HB101/pPAP5 assessed as agglutination of erythrocytes at 1.8 mM. In kind it is functional. The method, boiled down:
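E. coli HB101/pPAP5 grown 24 h at 37 °C on TSA containing 1.8 mM compound, 2.5% DMSO and 100 μg/ml ampicillin. Cells scraped off, suspended in PBS pH 7.4 to OD600 = 1.0. 1 ml pelleted at 2000g for 5 min, resuspended in 80 μl PBS, then serially diluted in PBS for hemagglutination read-out.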
Regarding `O=c1cc(Cc2cccc3ccccc23)c(-c2ccccc2)c2n1[C@H](c1nnn[nH]1)CS2`, the Activity came to 2.

With `O=C(NS(=O)(=O)c1ccccc1)[C@@H]1CSc2c(C3CC3)c(Cc3cccc4ccccc34)cc(=O)n21`, the Activity amounted to 4.

As to `O=C([O-])[C@@H]1CSc2c(C3CC3)c(Cc3cccc4ccccc34)cc(=O)n21.[Li+]`, the Activity was 8.

`NC(=O)[C@@H]1CSc2c(-c3ccccc3)c(Cc3cccc4ccccc34)cc(=O)n21`: the Activity is reported as 64.

On to `O=C(NO)[C@@H]1CSc2c(C3CC3)c(Cc3cccc4ccccc34)cc(=O)n21`, for which the Activity is recorded as 64.

As for `O=C(NO)[C@@H]1CSc2c(-c3ccccc3)c(Cc3cccc4ccccc34)cc(=O)n21`, the Activity was found to be 128.

Turning to `C[C@@H](C(=O)[O-])n1cc(C2CC2)c(Cc2cccc3ccccc23)cc1=O.[Li+]`, the Activity is recorded as 32.

For `NC(=O)[C@@H]1CSc2c(C3CC3)c(Cc3cccc4ccccc34)cc(=O)n21`, the Activity came to 64.

For the compound `CS(=O)(=O)NC(=O)[C@@H]1CSc2c(-c3ccccc3)c(Cc3cccc4ccccc34)cc(=O)n21`, the Activity stood at 4.

On to `CS(=O)(=O)NC(=O)[C@@H]1CSc2c(C3CC3)c(Cc3cccc4ccccc34)cc(=O)n21`, for which the Activity is 2.

`C[C@@H](C(=O)O)n1cc(-c2ccccc2)c(Cc2cccc3ccccc23)cc1=O`: the Activity stood at 32.

Regarding `O=C(NS(=O)(=O)c1ccccc1)[C@@H]1CSc2c(-c3ccccc3)c(Cc3cccc4ccccc34)cc(=O)n21`, the Activity worked out at 4.

`O=c1cc(Cc2cccc3ccccc23)c(C2CC2)c2n1[C@H](c1nnn[nH]1)CS2`: the Activity is reported as 4.

For a further assay, the system named is Escherichia coli. The assay can be described thus: Inhibition of pili-dependent biofilm formation of Escherichia coli HB101/pPAP5. In kind it is functional, organism-based.
As for `CS(=O)(=O)NC(=O)[C@@H]1CSc2c(C3CC3)c(Cc3cccc4ccccc34)cc(=O)n21`, the IC50 worked out at 30 µM.

`O=c1cc(Cc2cccc3ccccc23)c(C2CC2)c2n1[C@H](c1nnn[nH]1)CS2` returned an IC50 of 65 µM.

A further assay relates to Escherichia coli. Description: Inhibition of pili-dependent biofilm formation of Escherichia coli HB101/pPAP5 at 400 uM. In kind it is functional. On the set-up: scale not given: the % may be the effect or the level left.
As for `O=C([O-])[C@@H]1CSc2c(C3CC3)c(Cc3cccc4ccccc34)cc(=O)n21.[Li+]`, the Activity amounted to 45%.

For the next assay, the target named is Chaperone protein PapD (Escherichia coli) (UniProt P15319). Description: Binding affinity to Escherichia coli PapD relative to control. On the set-up: concentration or dose not given beside the values.
Chaperone protein PapD (Escherichia coli), sequence (P15319 whole entry, looked up): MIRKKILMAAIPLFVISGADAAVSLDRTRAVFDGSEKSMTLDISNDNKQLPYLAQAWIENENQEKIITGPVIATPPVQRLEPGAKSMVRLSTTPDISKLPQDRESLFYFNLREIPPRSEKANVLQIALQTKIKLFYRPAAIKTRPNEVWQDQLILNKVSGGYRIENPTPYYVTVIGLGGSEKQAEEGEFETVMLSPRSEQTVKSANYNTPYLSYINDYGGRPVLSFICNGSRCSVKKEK
The compound `O=C(NS(=O)(=O)c1ccccc1)[C@@H]1CSc2c(C3CC3)c(Cc3cccc4ccccc34)cc(=O)n21` showed an Activity of 100%.

For the compound `O=C([O-])[C@@H]1CSc2c(C3CC3)c(Cc3cccc4ccccc34)cc(=O)n21.[Li+]`, the Activity was found to be 71%.

In turn, `O=C(NO)[C@@H]1CSc2c(C3CC3)c(Cc3cccc4ccccc34)cc(=O)n21` showed an Activity of 52%.

`C[C@@H](C(=O)[O-])n1cc(C2CC2)c(Cc2cccc3ccccc23)cc1=O.[Li+]`: the Activity is 33%.

Consider `NC(=O)[C@@H]1CSc2c(C3CC3)c(Cc3cccc4ccccc34)cc(=O)n21`, for which the Activity was 40%.

With `CS(=O)(=O)NC(=O)[C@@H]1CSc2c(C3CC3)c(Cc3cccc4ccccc34)cc(=O)n21`, the Activity turned out to be 62%.

Compound `O=c1cc(Cc2cccc3ccccc23)c(C2CC2)c2n1[C@H](c1nnn[nH]1)CS2` came in with an Activity of 67%.

As a reminder, the IC50 is the concentration that inhibits the measured activity by half.
